From PubChem
IMP-1 inh-1 – blocks Pseudomonas aeruginosa IMP-1 metallo-beta-lactamase | purified IMP-1, nitrocefin hydrolysis, epi-absorbance fluorescence | inhibition, % at 5.6 µM | hit rate 0.45% among 290,000 | AID 1556;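 active = inhibition above the mean plus 3 SD of all compounds in the same screening run, cut at about 4.5% in these data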;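 also: 0% = IMP-1 with DMSO and 100% = DMSO wells lacking enzyme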
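Assay system: purified IMP-1; Quantity: IMP-1 0.2 nM before substrate addition; Medium: HEPES buffer pH 7.1 with ZnSO4 and Brij 35; Incubation: 15 min enzyme–compound preincubation, then 25 min nitrocefin reaction, 25 °C; Signal: fluorescence quenching readout, ex 480/em 530 nm; Controls: DMSO with and without IMP-1; Repeats: singlicate testing.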
DNA FID counter – fluorescent intercalator displacement, NS3 helicase counter-screen; DNA fluorescent intercalator displacement, fluorescence; inhibition, % at 7.9 µM; hit rate 0.17% among 290,000; in the data active = inhibition above about 37%;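 also: 0% = vehicle and 100% = reference compound; higher means more ethidium bromide displaced from hairpin DNA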
VIM-2 inhibitor – blocks Pseudomonas aeruginosa VIM-2 metallo-beta-lactamase. purified VIM-2, nitrocefin hydrolysis, epi-absorbance fluorescence. inhibition, % at 5.6 µM. hit rate 0.89% among 290,000. AID 1527;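 active = inhibition above the mean of all tested compounds plus 3 SD, cutoff set per screening run, cut at about 7.5% in these data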;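 also: red hydrolysis product quenches plate fluorescence so inhibitors raise well fluorescence; 0% = enzyme with DMSO and 100% = DMSO without enzyme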
HCV NS3 hel inh – blocks Hepatitis C virus NS3 helicase unwinding; NS3 helicase DNA unwinding, Cy5 molecular beacon fluorescence; inhibition, % at 10.9 µM; hit rate 0.56% among 290,000; AID 1800;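 active = inhibition above the mean of all tested compounds plus 3 SD, set per campaign, cut at about 35% in these data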;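 also: 0% = DMSO wells and 100% = thioflavine S control wells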
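Test system: hepatitis C virus NS3 helicase domain fragment enzyme. Also added: annealed dual-labelled DNA beacon duplex, ATP-started. Timing: 60 min unwinding reaction at 25 °C after ATP addition. Technique: Cy5 fluorescence. Measure: % inhibition of unwinding.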
IMP-1 inh-2 – IMP-1 inhibition, counter-screen for VIM-2 inhibitors. shares compounds with VIM-2 inhibitor. AID 1856. inhibition, % at 5.6 µM. purified IMP-1, nitrocefin hydrolysis, epi-absorbance fluorescence. 1,300 tested, under 10 active; call rule not given here;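 also: 0% = enzyme with vehicle and 100% = vehicle without enzyme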
VIM-2 FRET ctr – VIM-2 FRET inhibition, artifact counter-screen. purified VIM-2, CCF2 FRET substrate hydrolysis. AID 1857. shares compounds with VIM-2 inhibitor. hit rate 23% among 1,300. inhibition, % at 5.6 µM;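 active = inhibition above the mean of all tested compounds plus 3 SD, cut at about 19% in these data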;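 also: 0% = VIM-2 plus DMSO and 100% = no enzyme wells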
TEM-1 inh – TEM-1 inhibition, counter-screen for VIM-2 inhibitors; hit rate 3% among 1,300; Purified TEM-1, nitrocefin hydrolysis, epi-absorbance fluorescence; shares compounds with VIM-2 inhibitor; inhibition, % at 5.6 µM;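 active = inhibition above that campaign's mean inhibition plus 3 SD, cut at about 0.46% in these data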;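 also: 0% = TEM-1 with DMSO and 100% = TEM-1 with 100 µM potassium clavulanate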
Target sequence (P62593 whole entry, looked up): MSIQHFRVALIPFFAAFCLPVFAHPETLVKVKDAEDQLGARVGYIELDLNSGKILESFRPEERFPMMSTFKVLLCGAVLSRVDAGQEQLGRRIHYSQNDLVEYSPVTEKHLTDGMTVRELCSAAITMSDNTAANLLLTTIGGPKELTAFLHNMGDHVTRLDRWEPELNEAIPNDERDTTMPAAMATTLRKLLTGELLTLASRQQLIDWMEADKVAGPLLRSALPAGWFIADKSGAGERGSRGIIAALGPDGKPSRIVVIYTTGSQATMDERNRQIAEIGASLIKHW
VIM-2 confirm 2 – confirmation of P. aeruginosa VIM-2 metallo-beta-lactamase inhibitors; shares compounds with VIM-2 inhibitor; purified VIM-2, nitrocefin hydrolysis, epi-absorbance; inhibition, % at 5.6 µM; hit rate 96% among 1,300; AID 2187;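 active = inhibition of the VIM-2 beta-lactamase enzyme above about 11% from the earlier first-round screen, limit read from the data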;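 also: 0% = VIM-2 with DMSO and 100% = buffer wells without enzyme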
Numbers without * were called inactive; / = not tested or not shown. Shown are actives, neighbours in structure and some others; about 1.9% of the full set was active somewhere.

SMILES	IMP-1 inh-1	DNA FID counter	VIM-2 inhibitor	HCV NS3 hel inh	IMP-1 inh-2	VIM-2 FRET ctr	TEM-1 inh	VIM-2 confirm 2
Cc1cc(S(=O)(=O)N2CCCC2)c(C)s1	-3.5	-2.0	-2.6	4.0	/	/	/	/
C=CCNC(=O)/C(C#N)=C/c1c(C)nn(-c2ccccc2)c1Cl	-3.4	-5.5	-3.9	7.1	/	/	/	/
CSc1nnc(-c2cc3c(-c4ccccc4)nn(C)c3s2)n1C	-1.8	-39.7	18.9*	5.6	-2.8	0.3	-5.3	26.4*
Cc1ccc(C(=O)OC2OC(=O)C(Cl)=C2N2CCOCC2)cc1 (configuration not stated)	-2.3	-12.2	-1.8	9.0	/	/	/	/
CCCCCCCn1c(=N)n(CC(=O)c2ccco2)c2ccccc21	-2.7	7.7	18.0*	-12.8	-2.7	-1.4	-5.8	3.4
Fc1ccc2c(c1)C1C=CCC1C(c1cc3c(cc1Br)OCO3)N2 (configuration not stated)	-2.7	-1.8	-1.7	-0.2	/	/	/	/
C=CCNC(=S)N/N=C(\C)c1ccc(-n2ccnc2)cc1	-1.0	7.2	66.4*	-9.6	-2.8	-7.0	-7.7	80.4*
Cn1c(C(=O)Nc2ccc3c(c2)OCCO3)cc2c(=O)n(C)c3ccccc3c21	-4.7	-0.7	-1.9	4.9	/	/	/	/
CCOC(=O)c1c(NC(=O)C2C3C=CC(C3)C2C(=O)O)sc2c1CCCC2 (configuration not stated)	-0.9	-44.4	2.1	29.9	/	/	/	/
Cc1ccc(CNc2c(C=O)c(=O)[nH]c3ccccc23)cc1	-2.8	-15.3	14.0*	1.1	-3.0	31.4*	-5.0	21.4*
O=[N+]([O-])c1c(NCCCO)cc(SCc2ccco2)c2nonc12	-1.7	3.9	-0.7	24.6	/	/	/	/
CC(C)c1ccc(NC(=O)CCc2ccccc2)cc1	0.9	-13.8	-0.2	-3.5	/	/	/	/
O=C1c2cccc3cccc(c23)C(=O)N1c1nncs1	-0.1	3.6	12.9*	-2.5	-2.8	4.1	-3.2	24.4*
O=C1N(O)C2(C=CCCC2)/C(=N\O)C12CCCCC2 (configuration not stated)	1.4	-0.2	10.4*	2.2	/	/	/	/
O=C(O)C1Nc2c(Cl)cc(Cl)cc2C2C=CCC12 (configuration not stated)	-0.4	-7.0	4.4	9.4	/	/	/	/
O=C(O)c1cc2ccc3ccccc3c2[nH]1	0.5	-1.3	13.7*	17.2	-3.4	18.4*	-4.3	15.7*
COc1ccc2oc(C(=O)OCC(=O)/C(C#N)=C(\C)N)c(C)c2c1	-1.5	-1.4	-2.5	-3.7	/	/	/	/
Cn1c(C(=O)NCCCN2CCCCCC2)cc2c(=O)n(C)c3ccccc3c21	1.0	23.6	22.4*	-28.6	-0.4	-2.3	-4.1	28.8*
O=C(CCCN1C(=O)c2cccc3cccc(c23)C1=O)NC1CCS(=O)(=O)C1 (configuration not stated)	-2.8	-4.0	14.8*	-4.0	-1.6	-1.8	-0.1	21.8*
COc1ccc(-c2cc(=O)oc3cc(OCC(=O)NCCCn4ccnc4)ccc23)cc1	-1.8	9.3	6.7	-43.7	/	/	/	/
Cc1n[nH]c(C)c1N1C(=O)c2cccc3cc(Br)cc(c23)C1=O	-2.2	-7.5	14.9*	1.0	-2.2	-4.8	-5.1	25.8*
O=C(N/C(=C\c1ccccc1)C(=O)N1CCOCC1)c1ccccc1Br	-1.3	-13.7	-0.2	-9.4	/	/	/	/
O=C(NCCCO)c1cc2c([nH]c3ccccc32)c(-c2ccccc2)n1	-2.3	-30.6	-1.2	-0.8	/	/	/	/
COc1cccc(/C=C/C(=O)Nc2ccc3[nH]c(=O)[nH]c3c2)c1	-2.1	-6.0	-3.8	5.0	/	/	/	/
COC(=O)c1ccc(CSc2ccc3nnc(-c4ccccn4)n3n2)o1	-3.8	-16.3	21.3*	-0.6	-3.9	2.8	-5.5	38.1*
SMILES	IMP-1 inh-1	DNA FID counter	VIM-2 inhibitor	HCV NS3 hel inh	IMP-1 inh-2	VIM-2 FRET ctr	TEM-1 inh	VIM-2 confirm 2
COc1ccc(S(=O)(=O)Nc2ccccc2C(=O)NCc2cccnc2)cc1	-1.8	-8.9	2.7	9.6	/	/	/	/
CC1=C(C(=O)OC(C)C)C(c2cn(-c3ccccc3)nc2-c2cccs2)NC(=O)N1 (configuration not stated)	-0.3	-5.2	-1.5	-1.6	/	/	/	/
Nc1nc(NCCCN2CCOCC2)nc(Nc2cccc(Cl)c2)c1[N+](=O)[O-]	-0.5	17.5	28.8*	-51.7	-3.4	0.1	-7.1	49.5*
COC(=O)/C(=C/c1ccco1)NC(=O)c1ccccc1	-1.8	0.5	-3.2	-3.5	/	/	/	/
Cc1cc(NCCOCCO)n2c(nc3ccccc32)c1C#N	-2.8	-6.0	33.0*	3.6	-3.5	-9.0	-4.1	49.5*
CN1CCN(c2ccc(C(=O)c3ccc(F)cc3)cc2)CC1	-1.0	9.4	24.2*	-3.5	-2.3	-2.4	-6.0	39.9*
O=C(O)CCC(=O)N1CCN(c2ccc(C(=O)c3ccc(F)cc3)cc2)CC1	-2.1	-12.4	15.9*	-8.3	-3.3	0.5	-5.8	6.5
C/C(CC(=O)NCC(C)C)=N\NC(=O)COc1cc(C)c(Br)cc1Br	-4.6	-7.0	-5.1	-1.9	/	/	/	/
Cc1c(OCC(=O)N2CCC(C(N)=O)CC2)ccc2c3c(c(=O)oc12)CCCC3	-0.9	-23.7	12.4*	-7.8	-3.0	-2.8	-14.7	18.6*
COc1ccc(C=Nc2cccnc2N)cc1	-2.3	-3.9	1.2	0.1	/	/	/	/
COc1ccc([N+](=O)[O-])cc1N(CC(=O)NC(C(C)C)C(C)C)S(C)(=O)=O	-1.7	-5.8	-4.3	4.2	/	/	/	/
Cc1onc(NC(=O)NC(=O)c2c(Cl)cccc2Cl)c1Br	1.2	-34.5	-0.3	-1.5	/	/	/	/
O=C(NCc1ccon1)c1ccc(OC2CCN(CCc3ccccc3)CC2)cc1	-1.9	8.9	-2.5	-1.6	/	/	/	/
CCCc1nnc(NC(=O)CSc2nnc(-c3ccco3)n2C)s1	-0.6	-23.3	1.5	-3.1	/	/	/	/
O=C(c1cc(Cl)ccc1[N+](=O)[O-])N1CCc2ccccc2C1	-3.8	-3.6	-2.9	2.4	/	/	/	/
Cc1ccc(NS(=O)(=O)c2cc(NC(=O)c3ccc4c(c3)NC(=O)CS4)ccc2Cl)c(C)c1	0.2	-2.6	0.7	-12.3	/	/	/	/
COc1ccccc1CNCC(O)Cn1c2ccccc2c2ccccc21 (configuration not stated)	-2.8	22.5	0.0	-69.0	/	/	/	/
CCOC(=O)N1CCC(Nc2ccc3nnc(-c4ccccc4)n3n2)CC1	-3.6	-29.7	15.0*	-4.5	-2.8	0.4	-3.3	23.8*
Cc1c(CCC(=O)NCCCCCC(=O)O)c(=O)oc2c(C)c3oc4c(c3cc12)CCCC4	-2.4	-51.2	2.7	23.9	/	/	/	/
COc1cnc(-c2ccccn2)nc1N(C)c1ccccc1	-5.2	-8.3	37.2*	-62.9	-4.5	-35.2	-2.9	46.6*
